Conditions in all cases: in vivo
The nature of data set [1]: Drug excretion in feces of female Sprague-Dawley rat treated with [14C]sunitinib at 5 mg/kg, iv administered as single dose by liquid scintillation counting. The data set is classed as ADME, organism-based. The arrangement: dose 5 mg/kg, dosed compound name [14C]Sunitinib, route intravenous. A digest of the protocol: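 Five female rats given a single tail-vein bolus of [14C]sunitinib L-malate, 5 mg/kg free base equivalents (50 µCi/kg). Urine and feces collected over 0-72 h into dry-ice cooled containers. Urine counted directly by liquid scintillation; feces homogenized and combusted in oxygen before counting. Expired air also monitored.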

Data set [2] in a line: Drug excretion in feces of female cynomolgus monkey treated with [14C]sunitinib at 6 mg/kg, po administered as single dose by liquid scintillation counting. Type of data set: ADME, organism-based, Macaca fascicularis. The arrangement: dose 6 mg/kg, dosed compound name [14C]Sunitinib, route oral. The procedure, abridged:
(§1)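 Cynomolgus monkeys given one oral gavage dose of [14C]sunitinib L-malate, 6 mg/kg (37 µCi/kg). Urine collected at 0-4, 4-8 and 8-24 h, feces at 0-8 and 8-24 h, then both daily to 14 days; samples stored at -80 °C. Duplicate urine aliquots counted by liquid scintillation; homogenized feces combusted before counting.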

Data set [3] can be described thus: Drug excretion in feces of male cynomolgus monkey treated with [14C]sunitinib at 6 mg/kg, po administered as single dose by liquid scintillation counting. Type of data set: ADME, organism-based, Macaca fascicularis. Further details: dose 6 mg/kg, dosed compound name [14C]Sunitinib, route oral. The procedure, abridged: as §1
Data set [4] is described as follows: Drug excretion in feces of female Sprague-Dawley rat treated with [14C]sunitinib at 15 mg/kg, po administered as single dose by liquid scintillation counting. Type of data set: ADME, organism-based. Further details: dose 15 mg/kg, dosed compound name [14C]Sunitinib, route oral. The procedure, abridged:
(§2)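 Female and male rats given one oral gavage dose, 15 mg/kg free base equivalents (50 µCi/kg). Urine and feces collected on dry ice, protected from light, over 0-4, 4-8 and 8-24 h, then daily to 72 h. Urine aliquots counted by liquid scintillation; homogenized feces combusted in oxygen before counting. Counts 5 min, external quench correction.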

Data set [5] in a line: Drug excretion in feces of male Sprague-Dawley rat treated with [14C]sunitinib at 15 mg/kg, po administered as single dose by liquid scintillation counting. The data set is classed as ADME, organism-based. The arrangement: dose 15 mg/kg, dosed compound name [14C]Sunitinib, route oral. A digest of the protocol:
as §2

Data set [6] in a line: Drug excretion in feces of human treated with [14C]sunitinib at 50 mg, po administered as single dose by liquid scintillation counting.

SMILES strings stand for the structures.

With `CCN(CC)CCNC(=O)c1c(C)[nH]c(/C=C2\C(=O)Nc3ccc(O)cc32)c1C`, the Compound recovery stood at 6.1% in data set [1]; 5.9% in data set [2]; 6.3% in data set [3]; 3.5% in data set [4]; 4.3% in data set [5].
As for `Cc1[nH]c(/C=C2\C(=O)Nc3ccc(F)cc32)c(C)c1C(=O)NCCN`, the Compound recovery was 1.1% in data set [1]; 0.8% in data set [2]; 1% in data set [3]; 1.7% in data set [4]; “metabolite_not_detected” in data set [6].

The record behind these values is ChEMBL document CHEMBL3525900, “Pharmacokinetics, distribution, and metabolism of [14C]sunitinib in rats, monkeys, and humans” (Drug Metab Dispos, 2012).
